Experimental data as given in ChEMBL document CHEMBL1949645, “In vitro and in vivo antifilarial activity evaluation of 3,6-epoxy [1,5]dioxocines: a new class of antifilarial agents” (Bioorg Med Chem Lett, 2012).
In brackets after ≈: the same amount, converted by molar mass.

Experiments:
Brugia malayi [1] = experiment: Antifilarial activity against microfilariae Brugia malayi by motility assay; type: functional, organism-based; conditions: for IC50: Brugia malayi
Outline: (§1)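 Brugia malayi (sub-periodic strain), female adult worms or microfilariae, scored by motility following the Murthy and Chatterjee method. Compounds and reference DEC dissolved in DMSO, final DMSO below 0.1% in incubation medium; DMSO-only controls. LC100 is the concentration giving 100% loss of motility (parasite death); IC50 is the concentration giving 50% motility inhibition.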

Brugia malayi [2] = experiment: Antifilarial activity against adult Brugia malayi by motility assay; type: functional, organism-based; conditions: for IC50: Brugia malayi; outline: as §1
Brugia malayi [3] = experiment: Antifilarial activity against Brugia malayi infected in Meriones unguiculatus assessed as sterilized female worm at 200 mg/kg, sc administered 7 to 8 days post-adult worm transplantation for 5 days measured after 42 days; type: functional; conditions: route subcutaneous
Outline: (§2)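 Dosing was s.c. once daily × 5 days: 200 mg/kg (n = 4) or 25 mg/kg (n = 6), with vehicle-treated controls (n = 4). Read-outs were peritoneal-cavity microfilaraemia status, worms recovered (mean ± SD, P vs control) and % sterilized female worms.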

Brugia malayi [4] = experiment: Growth inhibition of adult Brugia malayi by MTT assay; type: functional
Outline: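 Adult female B. malayi worms were exposed in vitro to agents dissolved in DMSO, keeping final DMSO below 0.1%. Controls received DMSO alone. Results are given as mean % inhibition of MTT reduction.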

Brugia malayi [5] = experiment: Antifilarial activity against 5 to 7 months old Brugia malayi infected in Mastomys coucha assessed as sterilized female worm at 200 mg/kg, sc administered 7 to 8 days post-adult worm transplantation for 5 days measured on day 91 (reference value: 19.62%); type: functional; conditions: route subcutaneous
Outline: (§3)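 Mastomys coucha harbouring B. malayi were dosed at 200 or 50 mg/kg, with vehicle-treated animals as controls. Male, female and total adult worms recovered were counted and given as mean ± SD. Sterilized female worms were reported as count (%).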

Brugia malayi [6] = experiment: Antifilarial activity against 5 to 7 months old Brugia malayi infected in Mastomys coucha assessed as reduction in worm burden at 200 mg/kg, sc administered 7 to 8 days post-adult worm transplantation for 5 days measured on day 91 relative to control; type: functional; set-up: scale not given: the % may be the effect or the level left; conditions: route subcutaneous; outline: as §3
Brugia malayi [7] = experiment: Antifilarial activity against 5 to 7 months old Brugia malayi infected in Mastomys coucha assessed as reduction in worm burden at 50 mg/kg, sc administered 7 to 8 days post-adult worm transplantation for 5 days measured on day 91 relative to control; type: functional; set-up: scale not given: the % may be the effect or the level left; conditions: route subcutaneous; outline: as §3
Brugia malayi [8] = experiment: Antifilarial activity against 5 to 7 months old Brugia malayi infected in Mastomys coucha assessed as sterilized female worm at 50 mg/kg, sc administered 7 to 8 days post-adult worm transplantation for 5 days measured on day 91 (reference value: 19.62%); type: functional; conditions: route subcutaneous; outline: as §3
Brugia malayi [9] = experiment: Antifilarial activity against Brugia malayi infected in Meriones unguiculatus assessed as sterilized female worm at 25 mg/kg, sc administered 7 to 8 days post-adult worm transplantation for 5 days measured after 42 days; type: functional; conditions: route subcutaneous; outline: as §2

CCC(C)c1cc(/C=C/C(=O)c2ccc(OC)cc2)cc2c1OCC1COC2O1 (racemic)
LC100 (Brugia malayi [1]): >10 µg/mL
LC100 (Brugia malayi [2]): >10 µg/mL

Cc1cc(/C=C/C(=O)c2ccccc2)cc2c1OCC1COC2O1 (racemic)
LC100 (Brugia malayi [1]): 2.5 µg/mL
IC50 (Brugia malayi [1]): 0.9 µg/mL (≈ 2.79 µM)
Activity (Brugia malayi [3]): 29%
growth inhibition (GI) (Brugia malayi [4]): 15%
LC100 (Brugia malayi [2]): 1.25 µg/mL
IC50 (Brugia malayi [2]): 1 µg/mL (≈ 3.1 µM)

Cc1cc(/C=C/C(=O)c2ccc(Cl)cc2)cc2c1OCC1COC2O1 (racemic)
LC100 (Brugia malayi [1]): 2.5 µg/mL
IC50 (Brugia malayi [1]): 1.1 µg/mL (≈ 3.08 µM)
Activity (Brugia malayi [3]): 29%
growth inhibition (GI) (Brugia malayi [4]): 39%
LC100 (Brugia malayi [2]): 1.25 µg/mL
IC50 (Brugia malayi [2]): 0.6 µg/mL (≈ 1.68 µM)

Cc1ccc(C(=O)/C=C/c2cc(C)c3c(c2)C2OCC(CO3)O2)cc1 (racemic)
LC100 (Brugia malayi [1]): 5 µg/mL
IC50 (Brugia malayi [1]): 1.8 µg/mL (≈ 5.35 µM)
Activity (Brugia malayi [3]): 45%
growth inhibition (GI) (Brugia malayi [4]): 22%
LC100 (Brugia malayi [2]): 1.25 µg/mL
IC50 (Brugia malayi [2]): 0.4 µg/mL (≈ 1.19 µM)

COc1ccc(C(=O)/C=C/c2cc(C)c3c(c2)C2OCC(CO3)O2)cc1 (racemic)
LC100 (Brugia malayi [1]): >10 µg/mL
IC50 (Brugia malayi [1]): 3.9 µg/mL (≈ 11.1 µM)
Activity (Brugia malayi [5]): 24.6%
Activity (Brugia malayi [3]): 24%
growth inhibition (GI) (Brugia malayi [4]): 22%
Activity (Brugia malayi [6]): 32.89%
LC100 (Brugia malayi [2]): 10 µg/mL
IC50 (Brugia malayi [2]): 3.5 µg/mL (≈ 9.93 µM)

CCC(C)c1cc(/C=C/C(=O)c2ccccc2)cc2c1OCC1COC2O1 (racemic)
LC100 (Brugia malayi [1]): 5 µg/mL
IC50 (Brugia malayi [1]): 0.9 µg/mL (≈ 2.47 µM)
Activity (Brugia malayi [3]): 27%
LC100 (Brugia malayi [2]): 2.5 µg/mL
IC50 (Brugia malayi [2]): 0.9 µg/mL (≈ 2.47 µM)

CCC(C)c1cc(/C=C/C(=O)c2ccc(Cl)cc2)cc2c1OCC1COC2O1 (racemic)
LC100 (Brugia malayi [1]): 10 µg/mL
IC50 (Brugia malayi [1]): 3.5 µg/mL (≈ 8.77 µM)
Activity (Brugia malayi [5]): 17.78%
Activity (Brugia malayi [3]): 63%
Activity (Brugia malayi [6]): 38.16%
LC100 (Brugia malayi [2]): 5 µg/mL
IC50 (Brugia malayi [2]): 1.6 µg/mL (≈ 4.01 µM)

CCC(C)c1cc(/C=C/C(=O)c2ccc(C)cc2)cc2c1OCC1COC2O1 (racemic)
LC100 (Brugia malayi [1]): >10 µg/mL
LC100 (Brugia malayi [2]): 10 µg/mL
IC50 (Brugia malayi [2]): 0.5 µg/mL (≈ 1.32 µM)

O=C(/C=C/c1cc2c(c3ccccc13)OCC1COC2O1)c1ccccc1 (racemic)
LC100 (Brugia malayi [1]): >10 µg/mL
growth inhibition (GI) (Brugia malayi [4]): 34%
LC100 (Brugia malayi [2]): >10 µg/mL

O=C(/C=C/c1cc2c(c3ccccc13)OCC1COC2O1)c1ccc(Cl)cc1 (racemic)
LC100 (Brugia malayi [1]): >10 µg/mL
growth inhibition (GI) (Brugia malayi [4]): 41%
LC100 (Brugia malayi [2]): >10 µg/mL

Cc1ccc(C(=O)/C=C/c2cc3c(c4ccccc24)OCC2COC3O2)cc1 (racemic)
LC100 (Brugia malayi [1]): >10 µg/mL
growth inhibition (GI) (Brugia malayi [4]): 33%
LC100 (Brugia malayi [2]): >10 µg/mL

COc1ccc(C(=O)/C=C/c2cc3c(c4ccccc24)OCC2COC3O2)cc1 (racemic)
LC100 (Brugia malayi [1]): >10 µg/mL
growth inhibition (GI) (Brugia malayi [4]): 35%
LC100 (Brugia malayi [2]): >10 µg/mL

CCN(CC)C(=O)N1CCN(C)CC1.O=C(O)CC(O)(CC(=O)O)C(=O)O [DIETHYLCARBAMAZINE CITRATE]
Activity (Brugia malayi [7]): 20.18%
Activity (Brugia malayi [8]): 20.59%
Activity (Brugia malayi [9]): 11%

CCN(CC)C(=O)N1CCN(C)CC1 [DIETHYLCARBAMAZINE]
LC100 (Brugia malayi [1]): 500 µg/mL
IC50 (Brugia malayi [1]): 354 µg/mL (≈ 1780 µM)
growth inhibition (GI) (Brugia malayi [4]): 64%
LC100 (Brugia malayi [2]): 800 µg/mL
IC50 (Brugia malayi [2]): 289 µg/mL (≈ 1450 µM)
